According to ChEMBL document CHEMBL3525975, “Acetylenic linkers in lead compounds: a study of the stability of the propargyl-linked antifolates” (Drug Metab Dispos, 2012):
In brackets after ≈: the same amount, converted by molar mass.

Columns and labels:
[1] = Drug metabolism in mouse liver microsomes assessed as 3-(4-(2,4-diamino-6-methylpyrimidin-5-yl)but-3-yn-2-yl)-5-(pyridin-4-yl)phenol formation at 10 ug/ml by LC-MS/MS method; assay type: ADME
Method in brief: (§1)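 Compound at 10 μg/ml incubated 2 h with mouse liver microsomes (0.5 mg/ml protein, 37°C) in 0.1 M potassium phosphate pH 7.4 with 200 μg/ml HPMC and an NADPH-regenerating system. Controls were DMSO alone and reactions quenched with ACN immediately after adding microsomes. Reactions were stopped with equal volume ice-cold ACN, centrifuged, solid-phase purified and analysed by LC-MS/MS. Metabolite share = metabolite AUC / total metabolite AUC in the same injection.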

[2] = Stability in water at 5 ug/ml after 24 hrs at 37 degC by reverse phase HPLC method; assay type: physicochemical; conditions: buffer
Method in brief: (§2)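 Compounds incubated 24 h at 37°C in the stated fluid containing 200 μg/ml HPMC. Samples taken before and after incubation, quenched with equal volume ice-cold ACN, centrifuged and the supernatant run on reversed-phase HPLC. Stability = AUC after / AUC before incubation.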

[3] = Stability in pH 1.2 simulated gastric fluid at 5 ug/ml after 24 hrs at 37 degC by reverse phase HPLC method; assay type: ADME; conditions: simulated gi fluid, pH 1.2, 24 h; method in brief: as §2
[4] = Stability in mouse liver microsomes assessed as parent compound remaining at 5 ug/ml after 1 hr at 37 degC by reverse phase HPLC method; assay type: ADME; conditions: read-out: Stability
Method in brief: (§3)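 Mouse liver microsomes (0.5 mg/ml) in 0.1 M potassium phosphate pH 7.4 with 200 μg/ml HPMC, 37°C. NADPH-regenerating system: 1.3 mM NADP+, 3.3 mM glucose 6-phosphate, 0.5 U/ml G6P dehydrogenase, 3.3 mM MgCl2. Final compound concentration 5 μg/ml; start by adding microsomes. Controls: DMSO, and compound without microsomes. Quench with ice-cold ACN, solid-phase cleanup, reversed-phase HPLC. Result is percent parent remaining vs pre-incubation. Half-life from the single time point, assuming first-order kinetics.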

[5] = Drug metabolism in mouse liver microsomes assessed as 4-(3-(4-(2,4-diamino-6-methylpyrimidin-5-yl)but-3-yn-2-yl)-5-methoxyphenyl)pyridine 1-oxide at 10 ug/ml by LC-MS/MS method; assay type: ADME; method in brief: as §1
[6] = Stability in pH 7.4 simulated intestinal fluid at 5 ug/ml after 24 hrs at 37 degC by reverse phase HPLC method; assay type: ADME; conditions: simulated gi fluid, pH 7.4, 24 h; method in brief: as §2
[7] = Drug metabolism in mouse liver microsomes assessed as demethylation at 5 ug/ml after 1 hr at 37 degC by reverse phase HPLC method; assay type: ADME
[8] = Half life in mouse liver microsomes at 5 ug/ml at 37 degC by reverse phase HPLC method; assay type: ADME; method in brief: as §3
Dihydrofolate reductase = Dihydrofolate reductase (Staphylococcus aureus, UniProt P0A017); experiment: Inhibition of Staphylococcus aureus DHFR assessed as reduction in rate of NADPH consumption
Method in brief: (§4)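 DHFR activity followed as NADPH consumption at 340 nm over 5 min. Pure enzyme at limiting concentration, 100 μM NADPH, 1 mM dihydrofolate. Buffer: 50 mM KCl, 10 mM 2-mercaptoethanol, 0.5 mM EDTA, 1 mg/ml BSA. Run in triplicate.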

Liver [9] = experiment: Drug level in mouse liver microsomes treated with 10 ug/ml 6-ethyl-5-(3-(2-methoxy-5-(pyridin-4-yl)phenyl)but-1-ynyl)pyrimidine-2,4-diamine by LC-MS/MS method; assay type: ADME; method in brief: as §1
Liver [10] = experiment: Drug level in mouse liver microsomes treated with 10 ug/ml 6-ethyl-5-(3-(3-methoxy-5-(pyridin-4-yl)phenyl)prop-1-ynyl)pyrimidine-2,4-diamine by LC-MS/MS method; assay type: ADME; method in brief: as §1
Liver [11] = experiment: Drug level in mouse liver microsomes treated with 10 ug/ml 6-ethyl-5-(3-(3-methoxy-5-(pyridin-4-yl)phenyl)but-1-ynyl)pyrimidine-2,4-diamine by LC-MS/MS method; assay type: ADME; method in brief: as §1
[12] = Drug metabolism in mouse liver microsomes assessed as 4-(3-(4-(2,4-diamino-6-ethylpyrimidin-5-yl)but-3-yn-2-yl)-5-methoxyphenyl)pyridine 1-oxide formation at 10 ug/ml by LC-MS/MS method; assay type: ADME; method in brief: as §1
[13] = Drug metabolism in mouse liver microsomes assessed as 3-(4-(2,4-diamino-6-ethylpyrimidin-5-yl)but-3-yn-2-yl)-5-(pyridin-4-yl)phenol formation at 10 ug/ml by LC-MS/MS method; assay type: ADME; method in brief: as §1
[14] = Kinetic solubility of the compound; assay type: physicochemical; conditions: read-out: Kinetic_solubility
Method in brief: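 20 or 40 mM DMSO stocks diluted into filtered water with or without 200 μg/ml methylcellulose. Centrifuged, held 30 min at room temperature, then reversed-phase HPLC (50% ACN / 50 mM potassium phosphate pH 7.0, isocratic). Solubility taken as the highest concentration where absorbance stays linear with log concentration.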

[15] = Inhibition of Candida glabrata DHFR; set-up: species or system Nakaseomyces glabratus; method in brief: as §4
Liver [16] = experiment: Drug level in mouse liver microsomes treated with 10 ug/ml 5-(3-(3-methoxy-5-(pyridin-4-yl)phenyl)but-1-ynyl)-6-methylpyrimidine-2,4-diamine by LC-MS/MS method; assay type: ADME; method in brief: as §1
Liver [17] = experiment: Drug level in mouse liver microsomes treated with 10 ug/ml 6-ethyl-5-(3-(2-methoxy-5-(pyridin-4-yl)phenyl)prop-1-ynyl)pyrimidine-2,4-diamine by LC-MS/MS method; assay type: ADME; method in brief: as §1
Staphylococcus aureus = experiment: Antimicrobial activity against Staphylococcus aureus; assay type: functional
[18] = Drug metabolism in mouse liver microsomes assessed as 2-(4-(2,4-diamino-6-ethylpyrimidin-5-yl)but-3-yn-2-yl)-4-(pyridin-4-yl)phenol formation at 10 ug/ml by LC-MS/MS method; assay type: ADME; method in brief: as §1
[19] = Drug metabolism in mouse liver microsomes assessed as 4-(3-(4-(2,4-diamino-6-ethylpyrimidin-5-yl)but-3-yn-2-yl)-4-methoxyphenyl)pyridine 1-oxide formation at 10 ug/ml by LC-MS/MS method; assay type: ADME; method in brief: as §1
[20] = Drug metabolism in mouse liver microsomes assessed as 4-(3-(3-(2,4-diamino-6-ethylpyrimidin-5-yl)prop-2-ynyl)-4-methoxyphenyl)pyridine 1-oxide formation at 10 ug/ml by LC-MS/MS method; assay type: ADME; method in brief: as §1
[21] = Drug metabolism in mouse liver microsomes assessed as 2-(3-(2,4-diamino-6-ethylpyrimidin-5-yl)prop-2-ynyl)-4-(pyridin-4-yl)phenol formation at 10 ug/ml by LC-MS/MS method; assay type: ADME; method in brief: as §1

Chain of Dihydrofolate reductase (P0A017 whole entry): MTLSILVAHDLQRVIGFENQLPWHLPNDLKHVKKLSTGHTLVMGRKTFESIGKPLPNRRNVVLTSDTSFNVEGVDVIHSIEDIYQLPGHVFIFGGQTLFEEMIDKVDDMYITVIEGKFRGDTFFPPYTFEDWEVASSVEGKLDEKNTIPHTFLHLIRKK

Which Drug metabolism [1] does the source give for `COc1cc(-c2ccncc2)cc(C(C)C#Cc2c(C)nc(N)nc2N)c1` (configuration not stated) here?
The Drug metabolism was “metabolite_detected”.

And the Stability [2]?
The Stability was “Stable”.

What about the Stability [3] of the same compound?
The Stability was “Stable”.

And the remaining at 1 h, 5 ug/ml [4]?
The remaining at 1 h, 5 ug/ml was 33.7%.

What about the Drug metabolism [5] of the same compound?
The Drug metabolism was “metabolite_detected”.

What about the Stability [6] of the same compound?
Its Stability is “Stable”.

What about the Drug metabolism [7] of the same compound?
The Drug metabolism was 15.9%.

And the half-life at 5 ug/ml [8]?
Its half-life at 5 ug/ml is 38 min.

For `CCc1nc(N)nc(N)c1C#CC(C)c1cc(-c2cc[n+]([O-])cc2)ccc1OC` (configuration not stated), which IC50 (Dihydrofolate reductase) is on record?
Its IC50 is 45 nM.

And the Drug metabolism (Liver [9])?
Its Drug metabolism is “metabolite_detected”.

Which Drug metabolism (Liver [10]) does the source give for `CCc1nc(N)nc(N)c1C#CCc1cc(O)cc(-c2ccncc2)c1` here?
Its Drug metabolism is “metabolite_detected”.

With `CCc1nc(N)nc(N)c1C#CC(C)c1cc(O)cc(-c2ccncc2)c1` (configuration not stated) as the compound, how does the Drug metabolism (Liver [11]) read?
The Drug metabolism was “metabolite_detected”.

Which Stability [2] does the source give for `CCc1nc(N)nc(N)c1C#CC(C)c1cc(OC)cc(-c2ccncc2)c1` (configuration not stated) here?
Its Stability is “Stable”.

What about the Stability [3] of the same compound?
Its Stability is “Stable”.

What about the Drug metabolism [12] of the same compound?
The Drug metabolism was “metabolite_detected”.

What about the remaining at 1 h, 5 ug/ml [4] of the same compound?
Its remaining at 1 h, 5 ug/ml is 29.2%.

What about the Stability [6] of the same compound?
Its Stability is “Stable”.

What about the Drug metabolism [7] of the same compound?
Its Drug metabolism is 28%.

What about the Drug metabolism [13] of the same compound?
The Drug metabolism was “metabolite_detected”.

What about the half-life at 5 ug/ml [8] of the same compound?
Its half-life at 5 ug/ml is 34 min.

What does the source list for `CCc1nc(N)nc(N)c1C#CC(C)c1cc(OC)cc(N2CCOCC2)c1` (configuration not stated)?
IC50 (Dihydrofolate reductase): 26 nM; solubility kinetic [14]: > 80 µg/mL

For `COc1cc(-c2cc(C)cc(C)c2)cc(C(C)C#Cc2c(C)nc(N)nc2N)c1` (configuration not stated), which IC50 [15] is on record?
The IC50 was 0.5 nM.

Which Drug metabolism (Liver [16]) does the source give for `Cc1nc(N)nc(N)c1C#CC(C)c1cc(O)cc(-c2ccncc2)c1` (configuration not stated) here?
The Drug metabolism was “metabolite_detected”.

Which Drug metabolism (Liver [10]) does the source give for `CCc1nc(N)nc(N)c1C#CCc1cc(OC)cc(-c2cc[n+]([O-])cc2)c1` here?
The Drug metabolism was “metabolite_detected”.

For `CCc1nc(N)nc(N)c1C#CCc1cc(-c2ccncc2)ccc1O`, which Drug metabolism (Liver [17]) is on record?
Its Drug metabolism is “metabolite_detected”.

Which solubility kinetic [14] does the source give for `COc1cc(C(C)C#Cc2c(C)nc(N)nc2N)cc(N2CCOCC2)c1` (configuration not stated) here?
Its solubility kinetic is > 80 µg/mL.

With `COc1cc(C(C)C#Cc2c(C)nc(N)nc2N)cc(N2CCNCC2)c1` (configuration not stated) as the compound, how does the IC50 (Dihydrofolate reductase) read?
The IC50 was 130 nM.

And the solubility kinetic [14]?
The solubility kinetic was 60 µg/mL (≈ 164 µM).

What about the MIC (Staphylococcus aureus) of the same compound?
The MIC was 91.5 µg/mL (≈ 250 µM).

With `CCc1nc(N)nc(N)c1C#CC(C)c1cc(-c2ccncc2)ccc1OC` (configuration not stated) as the compound, how does the Drug metabolism [18] read?
Its Drug metabolism is “metabolite_detected”.

What about the Drug metabolism [19] of the same compound?
Its Drug metabolism is “metabolite_detected”.

And the half-life at 5 ug/ml [8]?
Its half-life at 5 ug/ml is 65 min.

For `COc1cc(-c2cc[n+]([O-])cc2)cc(C(C)C#Cc2c(C)nc(N)nc2N)c1` (configuration not stated), which Drug metabolism (Liver [16]) is on record?
Its Drug metabolism is “metabolite_detected”.

With `CCc1nc(N)nc(N)c1C#CCc1cc(OC)cc(-c2ccncc2)c1` as the compound, how does the Stability [2] read?
Its Stability is “Stable”.

And the Stability [3]?
The Stability was “Stable”.

And the remaining at 1 h, 5 ug/ml [4]?
Its remaining at 1 h, 5 ug/ml is 0%.

What about the Stability [6] of the same compound?
Its Stability is “Stable”.

What about the Drug metabolism [7] of the same compound?
Its Drug metabolism is 6.3%.

What about the half-life at 5 ug/ml [8] of the same compound?
The half-life at 5 ug/ml was < 10 min.

With `COc1cc(-c2ccccc2)cc(C(C)C#Cc2c(C)nc(N)nc2N)c1` (configuration not stated) as the compound, how does the IC50 (Dihydrofolate reductase) read?
The IC50 was 61 nM.

What about the solubility kinetic [14] of the same compound?
Its solubility kinetic is 20 µg/mL (≈ 55.8 µM).

And the MIC (Staphylococcus aureus)?
The MIC was 0.72 µg/mL (≈ 2.01 µM).

Which Drug metabolism (Liver [11]) does the source give for `CCc1nc(N)nc(N)c1C#CC(C)c1cc(OC)cc(-c2cc[n+]([O-])cc2)c1` (configuration not stated) here?
Its Drug metabolism is “metabolite_detected”.

What does the source list for `CCc1nc(N)nc(N)c1C#CCc1cc(-c2ccncc2)ccc1OC`?
Stability [2]: Stable; Stability [3]: Stable; Drug metabolism [20]: metabolite_detected; remaining at 1 h, 5 ug/ml [4]: 26.5%; Stability [6]: Stable; Drug metabolism [7]: 19.7%; Drug metabolism [21]: metabolite_detected; half-life at 5 ug/ml [8]: 31 min
